Values after ≈ are worked out from the molar mass of the structure shown. Active and inactive are the calls of the source. The calls are words filed in the database; no cut-off is given here.
Tests used:
Bacillus cereus [1] = assay: Bactericidal activity against Bacillus cereus CH-85 incubated overnight in presence of lipid II by spot-on-lawn assay; assay type: functional, organism-based
How it was run: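 B. cereus CH-85 lawn: 0.1% (v/v) overnight-culture inoculum mixed into 1.5% (w/v) LB agar at 45 °C and poured. 5 μL of peptide spotted and dried. Purified lipid II (2 μL) then spotted at the edge of the inhibition halo. Plate incubated overnight at 37 °C and read for lipid II binding.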

Enterococcus faecalis = assay: Antibacterial activity against vancomycin-reistant Enterococcus faecalis LMG16216 assessed as reduction in bacterial growth by broth microdilution method; assay type: functional
How it was run: (§1)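 Broth microdilution MIC: inoculum adjusted to approximately 5 × 10^5 CFU/mL. Plates incubated overnight at 37 °C, or at 30 °C for L. lactis. MIC taken as the lowest concentration with no visible growth.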

Enterococcus faecium = assay: Antibacterial activity against vancomycin-resistant Enterococcus faecium LMG16003 assessed as reduction in bacterial growth by broth microdilution method; assay type: functional
How it was run: (§2)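 Broth microdilution per standard guidelines; inoculum about 5 × 10^5 CFU/mL. Incubated overnight at 37 °C. MIC taken as lowest concentration with no visible growth.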

Bacillus cereus [2] = assay: Antibacterial activity against Bacillus cereus CH-85 assessed as reduction in bacterial growth by broth microdilution method; assay type: functional; how it was run: as §1
Staphylococcus aureus [3] = assay: Antibacterial activity against methicillin-resistant Staphylococcus aureus LMG15975 assessed as reduction in bacterial growth by broth microdilution method; assay type: functional; how it was run: as §2
Staphylococcus aureus [4] = assay: Antibacterial activity against Staphylococcus aureus LMG10147 assessed as reduction in bacterial growth by broth microdilution method; assay type: functional; how it was run: as §1
Lactococcus lactis = assay: Antibacterial activity against Lactococcus lactis MG1363 assessed as reduction in bacterial growth by broth microdilution method; assay type: functional; how it was run: as §1
Bacillus cereus [5] = assay: Bactericidal activity against Bacillus cereus CH-85 at 15 microg/ml measured for 3 hrs by time-kill assay; assay type: functional, organism-based; settings: dose 15.0 µg/ml
How it was run: (§3)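 B. cereus CH-85 overnight culture diluted 50-fold in LB and grown at 37 °C with aeration to OD600 0.5, then adjusted to 5 × 10^5 cells/mL. Cells exposed to peptide at several concentrations in tubes at 37 °C, 180 rpm; untreated cells as negative control. Aliquots taken at time points, 10-fold serially diluted and plated on LB agar, incubated overnight at 37 °C, CFU/mL counted; triplicate.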

Bacillus cereus [6] = assay: Bactericidal activity against Bacillus cereus CH-85 assessed as bacterial cell killing at 15 microg/ml measured for 3 hrs by time-kill assay; assay type: functional; settings: dose 15.0 µg/ml; how it was run: as §3

| SMILES | Activity (Bacillus cereus [1]) | MIC (Enterococcus faecalis) [µg/mL] | MIC (Enterococcus faecium) [µg/mL] | MIC (Bacillus cereus [2]) [µg/mL] | MIC (Staphylococcus aureus [3]) [µg/mL] | MIC (Staphylococcus aureus [4]) [µg/mL] | MIC (Lactococcus lactis) [µg/mL] | Activity (Bacillus cereus [5]) | Activity (Bacillus cereus [6]) |
| --- | --- | --- | --- | --- | --- | --- | --- | --- | --- |
| CCCCCCCCCC(=O)N[C@@H](Cc1c[nH]c2ccccc12)C(=O)N[C@H](CC(N)=O)C(=O)N[C@@H](CC(=O)O)C(=O)N[C@@H]1C(=O)NCC(=O)N[C@@H](CCCN)C(=O)N[C@@H](CC(=O)O)C(=O)N[C@H](C)C(=O)N[C@@H](CC(=O)O)C(=O)NCC(=O)N[C@H](CO)C(=O)N[C@@H]([C@H](C)CC(=O)O)C(=O)N[C@@H](CC(=O)c2ccccc2N)C(=O)O[C@@H]1C | Active | – | – | – | – | – | – | – | – |
| N[C@@H](Cc1c[nH]c2ccc(O)cc12)C(=O)O [OXITRIPTAN] | – | 12.5 (≈ 56.8 µM) | 6.25 (≈ 28.4 µM) | 6.25 (≈ 28.4 µM) | > 12.5 | 12.5 (≈ 56.8 µM) | 0.08 (≈ 0.363 µM) | – | – |
| N[C@@H](Cc1c[nH]c2ccc(Br)cc12)C(=O)O | inactive | 12.5 (≈ 44.2 µM) | 3.13 (≈ 11.1 µM) | 3.13 (≈ 11.1 µM) | 3.13 (≈ 11.1 µM) | 6.25 (≈ 22.1 µM) | 0.04 (≈ 0.141 µM) | Active | Active |
| N[C@@H](Cc1c[nH]c2ccccc12)C(=O)O [TRYPTOPHAN] | – | 12.5 (≈ 61.2 µM) | 3.13 (≈ 15.3 µM) | 6.25 (≈ 30.6 µM) | 6.25 (≈ 30.6 µM) | 6.25 (≈ 30.6 µM) | 0.04 (≈ 0.196 µM) | – | – |
| N[C@@H](Cc1c[nH]c2cc(Br)ccc12)C(=O)O | – | 25 (≈ 88.3 µM) | 3.13 (≈ 11.1 µM) | 6.25 (≈ 22.1 µM) | 6.25 (≈ 22.1 µM) | 12.5 (≈ 44.2 µM) | 0.08 (≈ 0.283 µM) | – | – |

From ChEMBL document CHEMBL5532717, “Facile Halogenation of Antimicrobial Peptides As Demonstrated by Producing Bromotryptophan-Labeled Nisin Variants with Enhanced Antimicrobial Activity” (2024)
